Consider one compound from ChEMBL document CHEMBL3992509, “Discovery of a Highly Potent, Selective, and Metabolically Stable Inhibitor of Receptor-Interacting Protein 1 (RIP1) for the Treatment of Systemic Inflammatory Response Syndrome” (J Med Chem, 2017).

As a reminder, the IC50 is the concentration that inhibits the measured activity by half. Read a high IC50 as weaker potency in that assay. Usually half-life stands for the time needed for the level to fall by half in the phase considered. The efflux ratio is the permeability from basolateral to apical divided by that in the opposite direction, in the common usage. By Papp A→B is commonly meant the apparent permeability from the apical to the basolateral side of a cell layer. One may read the Papp B→A as how fast a substance crosses the layer from the basolateral side.

For data set [1], the target named is Receptor-interacting serine/threonine-protein kinase 3 (Homo sapiens) (UniProt Q9Y572). Description: Inhibition of TNFalpha/z-VAD-FMK-induced RIP3 phosphorylation at Ser-227 residue in human HT-29 cells by Western blot method. Type of data set: cell-based. (In western blotting, separated proteins are transferred to a membrane and probed.)
The subject of data set [2] is Mus musculus. Kind of data set: Toxicity in C57BL/6J mouse assessed as injury at 50 mg/kg administered once in every 3 hrs for 24 hrs. Type of data set: organism-based. As to conditions: in vivo. An outline of the steps:
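Mice dosed 50 mg/kg every 3 h for 24 h and examined for injury.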

Data set [3] relates to Mus musculus. Description: Protection against TNFalpha-induced myocardium damage in C57BL/6J mouse at 0.3 to 3 mg/kg, ip pretreated for 17 mins followed by TNFalpha injection and subsequent compound treatment once in every 12 hrs measured 24 hrs post TNFalpha injection by hematoxylin and eosin staining based assay. The format is functional, organism-based. The essentials:
(§1)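 Mice given mTNFα IV; compound 0.3, 1, 3 mg/kg IP 17 min before and every 12 h. Killed 24 h post-TNFα. Organs fixed 24 h in 10% neutral buffered formalin, paraffin-embedded, 5-μm sections, H&E stained; ×200, at least three mice each.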

In another data set the target is Cytochrome P450 3A4 (Homo sapiens, UniProt P08684). Kind of data set: Inhibition of CYP3A4 (unknown origin). The format is ADME.
The target of data set [4] is Receptor-interacting serine/threonine-protein kinase 3 (Homo sapiens) (UniProt Q9Y572). Kind of data set: Inhibition of full length recombinant human N-terminal GST-tagged RIP3 expressed in baculovirus infected sf9 cells at 10 uM using MBP as substrate preincubated for 15 mins followed by MBP/ATP mixture addition measured after 90 mins by ADP-Glo kinase assay. For orientation: ADP-Glo first removes unused ATP, then detects ADP through luciferase.

Data set [5] can be described thus: Half life in C57BL/6J mouse at 2 mg/kg, iv by LC-MS/MS analysis. Type of data set: ADME, organism-based. As to conditions: in vivo. The essentials: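 C57BL/6 mice (n = 3) dosed IV, IP or PO; blood sampled by eye puncture at various time points; plasma levels by LC-MS/MS; parameters from individual animal data by non-compartmental analysis.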
Data set [6] can be described thus: Efflux ratio of apparent permeability in MDCK cells harboring MDR1. The format is ADME, cell-based, Canis lupus familiaris. As to conditions: dog.
Data set [7] can be described thus: Half life in mouse liver microsomes in presence of NADPH by LC-MS/MS analysis. The format is ADME, microsome.
Data set [8] in a line: Apparent permeability from apical to basolateral side in MDCK cells harboring MDR1. The conditions noted are these: dog. Type of data set: ADME, cell-based, Canis lupus familiaris. An outline of the steps:
(§2)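 Permeability measured in MDCK-MDR1 cell monolayers in both directions, apical-to-basolateral and basolateral-to-apical; efflux ratio derived from the two Papp values.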

The target in data set [9] is T1, Receptor-interacting serine/threonine-protein kinase 1 (Homo sapiens) (UniProt Q13546).
T1 sequence (whole entry): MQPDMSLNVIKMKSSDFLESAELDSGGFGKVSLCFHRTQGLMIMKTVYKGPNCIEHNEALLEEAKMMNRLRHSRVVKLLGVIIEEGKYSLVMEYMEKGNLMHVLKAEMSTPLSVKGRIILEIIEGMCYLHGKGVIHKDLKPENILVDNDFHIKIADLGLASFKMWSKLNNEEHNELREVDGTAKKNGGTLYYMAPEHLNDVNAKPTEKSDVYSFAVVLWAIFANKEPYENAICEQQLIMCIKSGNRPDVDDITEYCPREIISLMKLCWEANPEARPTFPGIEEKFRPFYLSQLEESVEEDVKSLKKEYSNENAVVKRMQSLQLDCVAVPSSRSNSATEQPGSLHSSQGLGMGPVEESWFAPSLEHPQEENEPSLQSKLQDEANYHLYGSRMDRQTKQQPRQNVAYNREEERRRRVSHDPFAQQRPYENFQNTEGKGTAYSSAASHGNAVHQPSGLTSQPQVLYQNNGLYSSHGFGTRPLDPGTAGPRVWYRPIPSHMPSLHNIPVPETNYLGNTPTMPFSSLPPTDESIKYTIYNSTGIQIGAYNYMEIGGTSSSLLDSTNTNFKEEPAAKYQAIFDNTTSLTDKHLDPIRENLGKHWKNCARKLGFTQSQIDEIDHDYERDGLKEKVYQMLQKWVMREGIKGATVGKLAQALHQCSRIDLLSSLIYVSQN
Description: Inhibition of TNFalpha/z-VAD-FMK-induced RIP1 phosphorylation in human HT-29 cells by Western blot method. Type of data set: cell-based.

Data set [10] deals with Mus musculus. Kind of data set: Protection against TNFalpha-induced mortality in ip dosed C57BL/6J mouse assessed as increase in survival rate administered as single dose 17 mins before TNFalpha injection measured every 30 mins up to 60 hrs post TNFalpha injection. Type of data set: functional, organism-based. An outline of the steps: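 C57BL/6 mice, 6-8 weeks, ~20 g, randomized (n = 6~10). Given 5.5 μg mTNFα (~0.25 mg/kg) IV in endotoxin-free PBS, 0.2 mL. Compound IP 17 min before TNFα: either once at 6 mg/kg or […], 1, 3 mg/kg then every 12 h; vehicle controls. Survival checked every 30 min to 60 h.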

Another data set has as its target Cytochrome P450 2D6 (Homo sapiens, UniProt P10635). Description: Inhibition of CYP2D6 (unknown origin). The format is ADME.
Data set [11] in a line: Intrinsic clearance in mouse liver microsomes assessed per mg protein in presence of NADPH by LC-MS/MS analysis. As to conditions: read-out: CLH. The format is ADME, microsome.
Data set [12] can be described thus: Half life in human liver microsomes in presence of NADPH by LC-MS/MS analysis. The format is ADME, microsome.
Data set [13] is described as follows: Apparent permeability from basolateral to apical side in MDCK cells harboring MDR1. Type of data set: ADME, cell-based, Canis lupus familiaris. The conditions noted are these: dog. An outline of the steps: as §2
Data set [14] in a line: Intrinsic clearance in human liver microsomes assessed per mg protein in presence of NADPH by LC-MS/MS analysis. Type of data set: ADME, microsome. As to conditions: read-out: CLH.
In data set [15] the test system is Mus musculus. Kind of data set: Protection against TNFalpha-induced multiorgan damage in C57BL/6J mouse assessed as serum LDH level at 0.3 to 3 mg/kg, ip pretreated for 17 mins followed by TNFalpha injection and subsequent compound treatment once in every 12 hrs measured 24 hrs post TNFalpha injection. Type of data set: functional, organism-based. An outline of the steps: (§3)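 C57BL/6 mice given 4 μg mTNFα (~0.18 mg/kg) IV. Compound 0.3, 1, 3 mg/kg IP 17 min before and then every 12 h; vehicle controls. Blood taken 12 h and 24 h after TNFα. Assays: IL-6 and IL-1β; serum LDH, CK, AST, creatinine, BUN, amylase.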

A further data set addresses Cytochrome P450 2C9 (Homo sapiens, UniProt P11712). Kind of data set: Inhibition of CYP2C9 (unknown origin). The format is ADME.
Data set [16] has as its system Mus musculus. Description: Protection against TNFalpha-induced multiorgan damage in C57BL/6J mouse assessed as serum CK-MB level at 0.3 to 3 mg/kg, ip pretreated for 17 mins followed by TNFalpha injection and subsequent compound treatment once in every 12 hrs measured 24 hrs post TNFalpha injection. Type of data set: functional, organism-based. An outline of the steps: as §3

Data set [17] has as its system Mus musculus. Kind of data set: Protection against TNFalpha-induced thymus damage in C57BL/6J mouse assessed as reduction in immune cell infiltration at 0.3 to 3 mg/kg, ip pretreated for 17 mins followed by TNFalpha injection and subsequent compound treatment once in every 12 hrs measured 24 hrs post TNFalpha injection by hematoxylin and eosin staining based assay. The format is functional, organism-based. The essentials:
as §1

Data set [18] concerns Mus musculus. Description: Protection against TNFalpha-induced multiorgan damage in C57BL/6J mouse assessed as blood urea nitrogen level at 0.3 to 3 mg/kg, ip pretreated for 17 mins followed by TNFalpha injection and subsequent compound treatment once in every 12 hrs measured 24 hrs post TNFalpha injection. The format is functional, organism-based. An outline of the steps:
as §3

Active and inactive are the calls of the source. Bounds are passed on as bounds.

Chain of Receptor-interacting serine/threonine-protein kinase 3 (Homo sapiens) (Q9Y572 whole entry, looked up): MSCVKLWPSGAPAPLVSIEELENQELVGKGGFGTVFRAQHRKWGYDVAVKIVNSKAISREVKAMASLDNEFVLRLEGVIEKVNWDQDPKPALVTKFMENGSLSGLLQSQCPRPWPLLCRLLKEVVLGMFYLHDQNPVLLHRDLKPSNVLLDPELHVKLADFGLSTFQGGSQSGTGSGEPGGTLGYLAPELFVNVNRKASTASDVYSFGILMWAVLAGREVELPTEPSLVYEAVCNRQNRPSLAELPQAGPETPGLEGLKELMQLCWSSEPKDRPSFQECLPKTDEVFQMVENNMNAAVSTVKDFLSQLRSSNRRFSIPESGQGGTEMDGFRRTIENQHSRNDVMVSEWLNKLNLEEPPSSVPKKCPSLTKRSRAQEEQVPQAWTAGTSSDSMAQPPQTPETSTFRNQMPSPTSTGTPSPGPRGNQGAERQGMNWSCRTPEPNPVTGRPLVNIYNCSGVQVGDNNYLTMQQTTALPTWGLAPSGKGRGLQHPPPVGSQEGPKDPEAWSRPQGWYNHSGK
Chain of Cytochrome P450 2D6 (P10635 whole entry): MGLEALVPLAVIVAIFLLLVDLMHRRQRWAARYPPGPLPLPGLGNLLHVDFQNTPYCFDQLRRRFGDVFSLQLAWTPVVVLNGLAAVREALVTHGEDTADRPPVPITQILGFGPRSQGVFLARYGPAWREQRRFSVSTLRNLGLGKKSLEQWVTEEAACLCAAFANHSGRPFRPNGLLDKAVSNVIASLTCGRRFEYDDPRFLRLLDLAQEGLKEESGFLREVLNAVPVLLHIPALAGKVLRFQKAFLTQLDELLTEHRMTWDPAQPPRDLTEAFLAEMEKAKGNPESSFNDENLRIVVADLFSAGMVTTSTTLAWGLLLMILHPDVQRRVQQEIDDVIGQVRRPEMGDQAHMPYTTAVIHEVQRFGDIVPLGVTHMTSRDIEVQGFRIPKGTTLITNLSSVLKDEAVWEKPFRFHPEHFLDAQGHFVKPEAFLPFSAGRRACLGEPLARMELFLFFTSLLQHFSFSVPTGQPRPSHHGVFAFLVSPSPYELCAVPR
Chain of Cytochrome P450 2C9 (P11712 whole entry): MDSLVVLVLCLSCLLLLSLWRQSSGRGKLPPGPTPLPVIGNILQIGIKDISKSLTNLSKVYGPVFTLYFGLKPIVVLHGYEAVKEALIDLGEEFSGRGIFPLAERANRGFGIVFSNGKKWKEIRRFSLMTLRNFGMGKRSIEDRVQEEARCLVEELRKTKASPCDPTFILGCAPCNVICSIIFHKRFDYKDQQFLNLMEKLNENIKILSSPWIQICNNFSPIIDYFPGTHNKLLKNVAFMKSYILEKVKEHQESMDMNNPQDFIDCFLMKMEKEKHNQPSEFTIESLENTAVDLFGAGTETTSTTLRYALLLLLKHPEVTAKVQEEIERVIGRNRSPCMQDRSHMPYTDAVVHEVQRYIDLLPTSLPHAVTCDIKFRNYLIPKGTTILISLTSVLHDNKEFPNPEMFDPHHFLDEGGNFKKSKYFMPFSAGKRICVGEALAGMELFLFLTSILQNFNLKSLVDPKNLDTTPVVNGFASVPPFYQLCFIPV
Chain of Cytochrome P450 3A4 (P08684 whole entry): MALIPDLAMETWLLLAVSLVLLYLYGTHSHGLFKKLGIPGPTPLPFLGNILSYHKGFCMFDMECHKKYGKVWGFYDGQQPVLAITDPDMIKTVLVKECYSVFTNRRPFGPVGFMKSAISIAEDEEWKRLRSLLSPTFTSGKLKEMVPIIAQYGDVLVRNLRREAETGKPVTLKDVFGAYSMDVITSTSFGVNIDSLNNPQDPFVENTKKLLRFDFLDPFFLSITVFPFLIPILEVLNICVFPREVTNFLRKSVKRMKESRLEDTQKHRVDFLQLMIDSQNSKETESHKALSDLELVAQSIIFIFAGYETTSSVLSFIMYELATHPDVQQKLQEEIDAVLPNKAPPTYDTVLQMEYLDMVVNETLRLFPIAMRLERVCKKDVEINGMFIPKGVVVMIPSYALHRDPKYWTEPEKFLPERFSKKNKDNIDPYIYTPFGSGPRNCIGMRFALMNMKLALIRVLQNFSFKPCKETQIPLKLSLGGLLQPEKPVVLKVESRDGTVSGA

`CCC(C)(C)C(=O)N(O)Cc1ccccc1`: the inhibition entry in data set [1] and in [9] was “Active” each time. The Activity result in the data set on Mus musculus [2] was “Non-Toxic”; in the data set on Mus musculus [10], “Dose-dependent effect”. Further, the result in the data set on Mus musculus [3], in the data set on Mus musculus [15], in the data set on Mus musculus [16], in the data set with Mus musculus [17] and in the data set with Mus musculus [18] was Active. For the same compound, the IC50 at Cytochrome P450 3A4 was more than 3.5 µM; at Cytochrome P450 2D6, more than 50 µM; against Cytochrome P450 2C9 it was more than 50 µM. Also, in data set [4], the inhibition result was “inactive”. In addition, the results for the half-life in data set [5], in data set [7] and in data set [12] were 3.1 h, 0.592 h and 2.13 h, respectively. The efflux ratio in data set [6] came out at 0.87. Moreover, the Papp A→B in data set [8] is more than 30 ×10⁻⁶ cm/s. Further, the microsomal CLint turned out to be 19.5 µL/min/mg in data set [11] and 5.4 µL/min/mg in data set [14]. Further, the Papp B→A in data set [13] was more than 30 ×10⁻⁶ cm/s.
